The sample as a whole holds a higher share of hits than the screen did.
Insulin prom act – TRM-6 insulin promoter activation; TRM-6 cells (human fetal islet line), insulin promoter eGFP reporter, imaging; plate-scaled: unstimulated 0, stimulated control 100; activation, % at 2 µM; 130,000 compounds, 0.81% hits;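 active means activation at 2 µM above a set limit, confirmed on inspection of the cell images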;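 further: share of cells whose green reporter signal exceeds an intensity cutoff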
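Assay system: TRM-6 insulin promoter–eGFP reporter cells / Input: 1,000 cells per well / Medium: Low-glucose (5.5 mM) medium with tamoxifen / Also added: tamoxifen inducer, 0.75 µM, in seeding medium / Timing: overnight tamoxifen, then two-day compound incubation at 37 °C / Signal: automated fluorescence imaging of paraformaldehyde-fixed, Hoechst-counterstained cells, green channel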
Active calls of the source: *.

SMILES | Insulin prom act
CCOc1ccc(C(=S)N2CCN(C)CC2)cc1 | 0
CCCn1c(CN2CCCCC2CC)nc2c1c(=O)n(C)c(=O)n2C (centres undefined) | 600*
O=c1c2oc3ccccc3c2[nH]c(=S)n1-c1ccc(F)cc1 | 0
CCCC(=O)C1=C(O)C(C(=O)OC)C(C)(C)CC1=Nc1cccc2ccccc12 (centres undefined) | 106
CCc1nnc(NS(=O)(=O)c2ccc(NC(=O)/C=C/c3ccc(F)cc3)cc2)s1 | 275*
COc1ccc(OC)c(N(CC(N)=O)S(=O)(=O)c2ccc(OC)c(OC)c2)c1 | -3
CCOC(=O)N1CCC(NC(=O)c2cc(S(=O)(=O)N3CCCCC3)ccc2F)CC1 | -3
O=C(CSCc1cccc(Cl)c1)Nc1ccccc1-c1ccccc1 | 8
COC(=O)Cn1c(=NC(=O)c2cc(OC)cc(OC)c2)sc2cc(OC)ccc21 | -3
O=C(Nc1ccncc1)C1(c2ccccc2)CCCC1 | 0
CCC(=O)c1c[nH]c(C(=O)NCCCn2ccnc2)c1 | -4
O=C(Nc1ccccc1)Nc1ccccc1C(=O)NCc1ccccc1 | 77*
O=C(NN1CCOCC1)C12CC3CC(CC(C3)C1)C2 | -4
CCc1ccc(NC(=O)Cc2ccc(OC)cc2)cc1 | -3
Cc1oc(-c2ccc(Cl)cc2)nc1CN1CCC(C(=O)NCc2cccs2)CC1 | -3
CN1c2cccc3cccc(c23)N(C)C1(C)C | 6
C[C@H](NC(=O)c1ccco1)C(=O)Nc1ccc(S(=O)(=O)N2CCCC2)cc1 | -4
Cc1ccc(S(=O)(=O)N(C)c2c(C)ccc(S(N)(=O)=O)c2C)cc1 | 0
N/C(=N\OC(=O)CCc1ccccc1)c1ccc(Br)cc1 | 10
CCOc1ccc(-n2c(SCC(N)=O)nc3c(c2=O)SCC3)cc1 | -3
c1cc2c(cc1-c1csc(NNC3=NCCCCC3)n1)OCCO2 | -7
Cc1cc(C(=O)NCCN2C(=O)S/C(=C\c3cccs3)C2=O)ccc1[N+](=O)[O-] | 3
O=C(c1cc([N+](=O)[O-])ccc1N1CCOCC1)N1CCCC1 | -7
O=C(NCCCCNC(=O)c1c(F)c(F)c(F)c(F)c1F)c1c(F)c(F)c(F)c(F)c1F | -8
Cc1nn(-c2ccccc2)c(C)c1/C=N/NC(=O)CSc1nnc(SCc2ccccc2Cl)s1 | 167
SMILES | Insulin prom act
Cc1ccc(C(=O)NCC(=O)N/N=C/c2cccs2)cc1[N+](=O)[O-] | 0
O=C(Nc1ccccc1)Nc1cccc(Cl)c1Cl | -8
CCOc1cc(CNCC2CCCN2CC)cc(Cl)c1OC (centres undefined) | 345*
CN(C)c1ccc(/C=C/C(O)=C2/C(=O)N(C)C3(C)CC2c2ccccc2O3)cc1 (centres undefined) | 64
O=C(Nc1ccc(Cl)cc1C(=O)Nc1ccc(Br)cn1)c1ccco1 | 600*
O=C1NC(=O)/C(=C\c2cn(Cc3ccccc3F)c3ccccc23)N1 | 0
COc1ccc(NC(=O)C2=C(C)Nc3ncnn3C2c2ccccc2C(F)(F)F)c(OC)c1 (centres undefined) | 403*
O=C(O)CC(SCc1ccc(C(=O)O)o1)C(=O)O (centres undefined) | 76*
CCN1CCCC1CNCc1cccc(OC)c1OCc1ccccc1F (centres undefined) | 0
Cc1sc2ncnc(OCC(=O)NCc3cccs3)c2c1C | 3
O=C(CCCCC(=O)NC1CCCC1)NC1CCCC1 | -7
COc1ccc(NC(=O)/C(Cl)=C(/Cl)S(=O)Cc2ccccc2Cl)cn1 (centres undefined) | 669*
Cc1ccc2c(n1)CC(C)(C)C/C2=N\O | -90
CC(C)(C)C(=O)Nc1nc(C2CCCN2S(=O)(=O)c2ccc(Cl)cc2)cs1 (centres undefined) | -3
O=S(=O)(c1ccccc1)N1CCN(c2nc3ccccc3s2)CC1 | 3
CN(C(=S)Nc1ccccc1)c1ccccc1 | -7
Cc1ccc(CNC(=O)C2CCCN(S(=O)(=O)c3c(C)noc3C)C2)cc1 (centres undefined) | 114
CC(C)(C)c1ccc(-c2noc(CCC(=O)NCC3CCCO3)n2)cc1 (centres undefined) | 3
COc1cc(C2NC(=O)NC(C)=C2C(=O)OC2CCCC(C)C2)ccc1O (centres undefined) | -73
CCCc1ccc(C(C)NC(=O)c2cnccn2)cc1 (centres undefined) | 9
CCn1ccc(C(=O)Nc2c(C)nn(Cc3c(F)c(F)c(F)c(F)c3F)c2C)n1 | 364*
O=C(NCc1ccco1)C(=O)NCC1OCCCN1S(=O)(=O)c1ccccc1 (centres undefined) | 0
COc1ccc2[nH]c(=O)c(CN(Cc3nnnn3Cc3ccc(F)cc3)CC3CCCO3)cc2c1 (centres undefined) | 118
O=C(NCc1ccco1)c1cnn2c(C(F)F)cc(-c3ccccc3)nc12 | -10
Cc1cccc2cc3c(N)c(C(=O)N4CCc5ccccc54)sc3nc12 | 233*
SMILES | Insulin prom act
CN1CC=C2C(C#N)=C(N)C(C#N)(C#N)[C@H](c3cccc(Cl)c3)C2C1 (some centres undefined) | 7
Cc1ccc(-c2ccc(CCC(=O)O)n2-c2cccc(O)c2)cc1 | 291*
Cc1ccc(S(=O)(=O)N2CCCC2C(=O)O)s1 (centres undefined) | 10
CCC(=O)NNc1nc2c(Cl)cccc2s1 | 5
COc1cc(C(C(=O)NCc2ccccc2)N(Cc2ccco2)C(=O)c2cnccn2)cc(OC)c1OC (centres undefined) | -4
COc1ccc(NC(=O)CSc2ccc3c4c(cccc24)C(=O)c2ccccc2-3)cc1 | 111
COc1cc2c(cc1OC)C(C(=O)Nc1ccccc1N1CCN(C)CC1)C1c3ccccc3CCN1C2=O (centres undefined) | 355*
FC(F)(F)C(Oc1nc(Nc2ccc(Cl)cc2)nc(N2CCOCC2)n1)C(F)(F)F | 279
CCCCNC(=O)[C@H](Cc1c[nH]c2ccccc12)NC(=O)c1ccccc1Cl | 109
CCOc1ccc(-c2cc(C(=O)N3CCN(c4ccccn4)CC3)c3ccccc3n2)cc1 | 740*
Cn1cnnc1SCC(=O)N(Cc1ccc2c(c1)OCO2)C1(C(=O)NC2CCCCC2)CCCC1 | 7
Cc1sc2nc(COC(=O)c3cccc(S(=O)(=O)N(C)c4ccccc4)c3)[nH]c(=O)c2c1C | 165
CC(C)(C)C1CCC(OC(=O)C[N+]2(C)CCCCC2)CC1 (centres undefined) | 200*
O=C(NC(=S)Nc1ccc(S(=O)(=O)Nc2nccs2)cc1)c1cccc(F)c1 | -74
Cc1ccc(C(C(=O)NCc2ccco2)N(C(=O)Cc2cccs2)c2cccnc2)cc1 (centres undefined) | 110
Oc1ccc(-n2cnnn2)cc1 | -7
CCc1ccc(-c2nnn(CCC(=O)OC)n2)cc1 | -6
CCc1nc2cc([N+](=O)[O-])c([N+](=O)[O-])cc2[nH]1 | -75
CC(=O)Nc1cccc(C(=O)NC(C)c2ccc(S(N)(=O)=O)cc2)c1 (centres undefined) | -9
CC1CC(OCC(O)CN2CCN(Cc3ccccc3)CC2)CC(C)(C)C1 (centres undefined) | 100
O=C1C2C3C=CC(C3)C2C(=O)N1c1ccc(N2CCN(c3ccccn3)CC2)c([N+](=O)[O-])c1 (centres undefined) | -85
CN1CC=C2C(C#N)=C(N)C(C#N)(C#N)[C@H](c3cccs3)[C@H]2C1 | 108
O=C(Nc1ccccc1O)c1cccc(S(=O)(=O)N2CCOCC2)c1 | 462*
Cc1nc2c(c3c1[nH]c1ccccc13)C(O)CC(C)(C)C2 (centres undefined) | -100
CCCC(c1nnnn1C1CCCC1)N1CCN(C(=O)c2ccco2)CC1 (centres undefined) | 181*
Cc1c2ccccc2nc2c(F)c(NCCO)c(F)c(F)c12 | 112
CCCCNC(=S)N(Cc1c(C)noc1C)c1ccccc1 | -6
COc1ccc(/C(O)=C/c2nc3ccc(C(=O)NCCc4cccc(C)c4)cc3[nH]c2=O)cc1OC | 107
CSc1ccccc1NC(=O)CN(c1cccc(C)c1)S(C)(=O)=O | 3

Source: PubChem
